# Assay outcomes (PubChem BioAssay)
# Tn6 DDE FP: inhibitors of Tn6 peptide binding to fibrin DD(E), primary screen, biochemical, fluorescence polarization, human fibrin, Tn6 probe; Fibrin DD(E) TRITC-Tn6 fluorescence polarization displacement; 0.21% of 370,000 active; Fibrinogen beta chain (Homo sapiens), P02675; inhibition, % at 8.3 µM; AID 720509, 2013;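 active = inhibition above a per-campaign cutoff: mean of compounds within control limits plus 3 SD, cut at about 15% in these data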;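 also: 0% = median of all compound wells on the plate and 100% = blocking peptide control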
# Target sequence (P02675 whole entry, looked up): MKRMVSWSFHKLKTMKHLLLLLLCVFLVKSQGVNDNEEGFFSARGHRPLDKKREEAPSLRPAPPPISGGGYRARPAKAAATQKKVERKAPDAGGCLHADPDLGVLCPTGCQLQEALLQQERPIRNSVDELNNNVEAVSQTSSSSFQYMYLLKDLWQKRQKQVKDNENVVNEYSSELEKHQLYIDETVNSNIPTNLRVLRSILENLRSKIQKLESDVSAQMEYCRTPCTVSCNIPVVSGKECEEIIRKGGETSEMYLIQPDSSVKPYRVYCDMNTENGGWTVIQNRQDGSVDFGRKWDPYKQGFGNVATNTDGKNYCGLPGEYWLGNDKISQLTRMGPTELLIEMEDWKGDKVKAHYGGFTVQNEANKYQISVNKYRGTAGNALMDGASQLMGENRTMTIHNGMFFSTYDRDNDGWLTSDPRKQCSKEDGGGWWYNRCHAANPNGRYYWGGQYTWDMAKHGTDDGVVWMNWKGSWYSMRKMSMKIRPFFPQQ
# ADAM10 inh: human ADAM10 inhibitors, primary screen, biochemical, QFRET, HTS; Disintegrin and metalloproteinase domain-containing protein 10 (Homo sapiens), O14672; inhibition, % at 7 µM; recombinant ADAM10, EDANS/DABCYL FRET peptide cleavage, 3 h; AID 720582, 2013; 0.62% of 370,000 active;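 active = inhibition above a per-campaign cutoff equal to the mean of compounds falling between control-based bounds plus 3 SD, cut at about 20% in these data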;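 also: 0% = DMSO wells while the 100% control is not disclosed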
# ADAM17 inh: ADAM17 inhibitors, primary screen, biochemical, QFRET | Disintegrin and metalloproteinase domain-containing protein 17 (Homo sapiens), P78536 | inhibition, % at 6.95 µM | AID 720648, 2013 | recombinant ADAM17, EDANS/DABCYL FRET peptide cleavage | 0.83% of 370,000 active;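 active = inhibition above the mean of compounds lying between control limits plus 3 SD, set per campaign, cut at about 8.5% in these data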;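 also: 0% = DMSO-only wells as the low control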
# PLC-gamma1 inh: PLC-gamma1 enzyme inhibitors, primary screen, biochemical, fluorescence, purified enzyme; 1-phosphatidylinositol 4,5-bisphosphate phosphodiesterase gamma-1 (Homo sapiens), P19174; fluorogenic substrate; inhibition, % at 12.2 µM; 0.84% of 370,000 active; in the data active = inhibition above about 9.5%
# DDE Tn7 FP inh: inhibitors of Tn7 peptide binding to fibrin DD(E), primary screen, biochemical, fluorescence polarization, human fibrin, Tn7 probe; Fibrinogen beta chain (Homo sapiens), P02675; FP displacement of FITC-Tn7 peptide from fibrin DD(E); 0% = median of compound wells per plate; inhibition, % at 8.3 µM; 0.13% of 370,000 active; AID 720508, 2013;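 active = inhibition above the mean of compounds falling within the control limits plus 3 SD of them, cut at about 14% in these data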;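 also: 0% = plate median of compound wells and 100% = 10 µM Aha-Tn7 peptide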
#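 Assay system: Human clot-derived fibrin DD(E) complex | Buffer or medium: Tris/NaCl/CaCl2 buffer, pH 7.8 | Repeats: One replicate per compound | Benchmarks: Aha-Tn7 high control | Measure: % inhibition scaled between sample-field median and high-control FP | Schedule: 10 min plus 3 h, room temperature | Signal: Fluorescence polarization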
# PLCb3 inh: human PLC-beta3 inhibitors, primary screen, biochemical, fluorescence | 1-phosphatidylinositol 4,5-bisphosphate phosphodiesterase beta-3 (Homo sapiens), Q01970 | Purified PLC-beta3, fluorogenic substrate | inhibition, % at 12.2 µM | 0.18% of 370,000 active | AID 720704, 2013; in the data active = inhibition above about 11%;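 also: 0% = median of compound wells on plate and 100% = full blocker control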
# ADAM10 confirm: human ADAM10 inhibitors, confirmation, biochemical, QFRET, triplicate; shares compounds with ADAM10 inh; ADAM10 QFRET peptide cleavage, EDANS fluorescence; inhibition, % at 6.95 µM; 1% of 2,100 active;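 active = inhibition above about 20% chosen separately for each screening run, limit read from the data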;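 also: 0% = DMSO wells and 100% = marimastat wells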
# ADAM17 counter: ADAM17 inhibitors, counter-screen for ADAM10 exosite inhibitor project, biochemical, QFRET, high throughput; inhibition, % at 6.95 µM; 0.5% of 2,100 active; ADAM17 QFRET peptide cleavage, EDANS fluorescence; shares compounds with ADAM10 inh; AID 743214, 2013;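 active = mean triplicate inhibition above the solvent-only control wells' mean plus 3 SD, cut at about 12% in these data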;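 also: 0% = DMSO wells and 100% = marimastat wells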
# * = called active by the depositor; nt = no result given. Sampled rows, rich in hits. Any-hit rate of the full collection: about 2.3%.
SMILES,Tn6 DDE FP,ADAM10 inh,ADAM17 inh,PLC-gamma1 inh,DDE Tn7 FP inh,PLCb3 inh,ADAM10 confirm,ADAM17 counter
Cc1ccccc1/C=N/Nc1nc2ccccc2[nH]1,-3.1,-7.2,-4.2,-13.3,-3.9,-15.8,nt,nt
COc1ccc(-c2csc(N(CC3CCCO3)C(=O)c3ccccc3)n2)cc1 (centres undefined),0.8,0.5,-1.7,-0.2,0.1,-0.5,nt,nt
Nc1ccc2c(c1)Nc1ccccc1CC2,-0.3,23.6*,3.7,-11.3,-16.2,-19.2,0.5,0.5
OC(c1cccc(F)c1)c1ncc(-c2ccc(Oc3ccccc3)cc2)[nH]1 (centres undefined),-2.5,23.4*,7.2,-12.9,-5.0,-14.3,10.0,3.2
Cc1ccc2c(c1)N(CCCC(=O)NCc1cccs1)C(=O)CO2,6.9,-7.2,-1.1,-5.3,-6.8,1.5,nt,nt
C=CCc1cccc(CNc2nc3ccccc3n2CC)c1O,0.2,20.0*,5.4,0.5,1.4,-0.2,3.2,1.1
O=C(Nc1ccc(N2CCCC2)cc1)c1ccc(Cl)cc1Cl,-3.5,20.3*,4.6,-2.3,-1.7,1.8,9.4,5.3
Cc1cc(Nc2ccccc2)n(-c2nc3ccccc3[nH]2)n1,-4.9,20.9*,5.0,-1.1,1.5,0.9,8.9,3.2
CN(C)CCCN1c2ccc([N+](=O)[O-])cc2CCc2cc([N+](=O)[O-])ccc21,1.2,23.2*,8.3,-6.6,1.2,-7.8,0.4,0.5
CCOc1ccc(Cl)cc1-c1cc(C(=O)Nc2cc(OC)c(OC)c(OC)c2)[nH]n1,-12.2,20.2*,7.0,6.2,-6.1,2.6,7.2,1.5
OC(c1ccc(Cl)c(F)c1)c1ncc(-c2ccc(Cl)cc2)[nH]1 (centres undefined),3.5,20.0*,7.4,1.9,5.5,0.8,3.0,0.7
COc1ccc(N2CCN(C(=O)CCC(=O)N3CCOc4ccc(C)cc43)CC2)cc1,-8.8,-8.7,0.5,0.5,-5.2,-2.1,nt,nt
O=S1(=O)c2c(F)cccc2O[C@@H](COCc2ccccc2)CN1CCc1ccc(F)cc1,3.8,20.7*,8.6,2.7,-6.6,1.2,4.9,1.3
COc1cc(-n2c(C)nc3cc(C(=O)N4CCCC4)ccc32)cc(OC)c1OC,8.9,-8.8,-2.4,-5.3,-0.1,-1.0,nt,nt
c1ccc(CCSc2nnc(-c3cccnc3)n2Cc2ccccc2)cc1,-6.8,1.3,-0.6,1.5,5.7,1.6,nt,nt
CCN(CC)S(=O)(=O)c1cccc(NC(=O)C2SC(=Nc3ccc(C)cc3C)C(C(=O)NC(C)COC)=C2N)c1 (centres undefined),-2.0,20.3*,6.7,2.3,-6.8,-4.5,8.9,3.7
CCOC(=O)[C@]12CCCCC/C=C\1N(CCc1ccc(Cl)cc1)C(=O)[C@H]2CC(=O)N1CCOCC1,-4.8,-0.6,3.1,-0.5,5.1,-0.4,nt,nt
C[C@H](NC(=O)[C@@H]1CSC2c3ccccc3C(=O)N21)C(=O)NCCc1ccccc1 (some centres undefined),2.5,-1.7,-3.5,0.9,-5.1,-7.0,nt,nt
O=c1[nH][nH]c2c1C(c1ccc(F)cc1)OC(CCc1ccccc1)C2 (centres undefined),-2.3,20.0*,7.3,8.4,3.1,1.1,2.5,0.7
Clc1cccc(CN2CCC(Cc3ccccc3)CC2)c1,0.0,-8.2,-5.8,1.7,-0.5,2.8,nt,nt
CCc1ccc(NC(=O)c2ccc(F)c(S(=O)(=O)N(CC)c3ccccc3)c2)cc1,-7.1,20.2*,3.2,3.0,-3.2,1.9,2.6,0.0
O=C1NC[C@H](Cc2ccc(O)cc2)N(C[C@@H]2CCCN2C[C@H](Cc2ccccc2)N2C[C@H](Cc3ccccc3)N(CCc3ccccc3)C(=O)C2=O)C1=O,-2.3,-9.2,-0.8,-1.2,-4.6,-1.8,nt,nt
Cc1cccc(NC(=O)CCCN=C2NS(=O)(=O)c3ccccc32)c1C,-2.9,55.7*,-5.2,-0.1,-6.4,-1.5,-0.4,-0.6
O=C(CSc1nc2c(c(=O)[nH]1)CCCC2)N1CCOCC1,12.4,-13.4,-1.7,-1.8,3.2,0.7,nt,nt
CC(C)(C)NC(=O)C1CCC(CNc2c(N3CCCCC3)c(=O)c2=O)CC1 (centres undefined),0.9,-1.1,-6.6,-0.9,2.2,-6.4,nt,nt
SMILES,Tn6 DDE FP,ADAM10 inh,ADAM17 inh,PLC-gamma1 inh,DDE Tn7 FP inh,PLCb3 inh,ADAM10 confirm,ADAM17 counter
COc1ccccc1NC(=O)Nc1ccc(-n2ccc(C(F)(F)F)n2)cc1,-0.6,30.1*,6.9,4.5,-5.0,-8.2,4.7,1.3
COc1ccc(-c2onc(C)c2-c2cnn(-c3ccccc3)c2)c(O)c1C,-2.9,-3.6,-3.5,-0.4,4.7,-1.7,nt,nt
COC(=O)C1CN(Cc2ccc(OC)cc2)CCS(=O)(=O)N1Cc1cn(Cc2ccccc2)nn1 (centres undefined),1.1,-3.6,-2.4,-2.5,6.8,2.3,nt,nt
Fc1cccc(/C=N/Nc2ncnc3nc[nH]c23)c1,2.7,3.1,4.2,4.6,2.5,3.0,nt,nt
CC(C)(C)N1Cc2nnn(CC3CCCCC3)c2-c2cc(F)ccc2S1(=O)=O,5.5,-1.9,-3.4,1.7,5.3,0.0,nt,nt
COc1ccc(CCC(=O)Nc2sccc2C#N)cc1,4.4,-1.0,-0.6,-3.4,4.0,-5.5,nt,nt
CC(=O)c1cccc(-c2ccnc3c2CC(C(=O)Nc2ccc(Cl)c(C(F)(F)F)c2)O3)c1 (centres undefined),-6.3,26.2*,8.1,-0.3,-3.2,1.4,4.3,2.2
CCOc1ccc(N2C(=O)/C(=C/c3cc(OC)c(OC)c(OC)c3)N(CC(=O)OC)C2=S)cc1,1.0,19.8*,7.0,-4.2,3.4,-6.0,1.2,1.0
Cc1ccc(Oc2ccc(-c3nc(N)nc(N)n3)cc2)cc1C,-14.4,19.8*,5.2,-0.2,-7.4,1.4,2.5,1.0
CCOc1ccc(CCN2C(=S)N([C@@H](Cc3ccc(O)cc3)CN3CCC[C@@H]3CN3C(=S)NC[C@@H]3CC(C)C)C[C@@H]2Cc2ccccc2)cc1,-7.7,21.0*,4.2,0.5,-0.4,-2.5,12.0,4.5
